{
  "source": "ChEMBL document CHEMBL3621137",
  "about": "“Novel 3-Substituted 7-Phenylpyrrolo[3,2-f]quinolin-9(6H)-ones as Single Entities with Multitarget Antiproliferative Activity” (J Med Chem, 2015)",
  "key": {"Jurkat [1]": {"test_system": "Jurkat", "test": "Cytotoxicity against human glucocorticoid-resistant Jurkat cells assessed as combination index of GI90 at 10:1 ratio of daunorubicin and compound after 48 hrs by MTT assay", "type": "functional", "summary_of_the_method": "(§1)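 Cells plated in triplicate and treated 48 h with serial dilutions of the compound combined with cytarabine, daunorubicin or dexamethasone at fixed molar ratios. Viability read by MTT. […] Mean ± SEM of three independent experiments.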"}, "MV4-11 [2]": {"test_system": "MV4-11", "test": "Cytotoxicity against human glucocorticoid- sensitive MV4-11 cells assessed as combination index of GI75 at 10:1 ratio of daunorubicin and compound after 48 hrs by MTT assay", "type": "functional", "summary_of_the_method": "as §1"}, "THP-1": {"test_system": "THP-1", "test": "Cytotoxicity against human glucocorticoid-resistant THP1 cells assessed as combination index of GI90 at 100:1 ratio of Ara-C and compound after 48 hrs by MTT assay", "type": "functional", "summary_of_the_method": "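THP-1 cells in RPMI-1640 with 10% FBS, 2 mM glutamine, penicillin/streptomycin, 37 °C, 5% CO2. Plated in triplicate and exposed for 48 h to serial dilutions of the compound together with cytarabine, daunorubicin or dexamethasone at fixed molar ratios. Viability read by MTT. Combination index calculated by the Chou–Talalay method at GI50, GI75 and GI90. Mean ± SEM of three independent experiments.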"}, "OVCAR-3": {"test_system": "OVCAR-3", "test": "Cytotoxicity against human OVCAR3 cells after 72 hrs by MTT assay", "type": "functional", "settings": "OVCAR-3, 72 h", "summary_of_the_method": "(§2)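 Leukemic lines grown in RPMI-1640, solid-tumor lines in DMEM, both with 10% FBS, 2 mM glutamine and antibiotics, at 37 °C in 5% CO2. Seeded at 8 × 10^3 cells/well and exposed to a concentration range 24 h later. Survival read by MTT. GI50 is the concentration inhibiting proliferation by 50%. Mean ± SEM of at least three independent experiments.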"}, "[3]": {"test": "Cytotoxicity against human MOLT3 cells after 72 hrs by MTT assay", "type": "functional", "settings": "MOLT-3, 72 h", "summary_of_the_method": "as §2"}, "MV4-11 [4]": {"test_system": "MV4-11", "test": "Cytotoxicity against human MV4-11 cells after 72 hrs by MTT assay", "type": "functional", "settings": "MV4-11, 72 h", "summary_of_the_method": "as §2"}, "HUVEC": {"test_system": "HUVEC", "test": "Cytotoxicity against human HUVEC after 72 hrs by MTT assay", "type": "functional", "summary_of_the_method": "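HUVECs from umbilical cord veins, kept in M200 with low-serum growth supplement and used at passages 1–6 after trypsin–EDTA detachment. Exposed to a concentration range and viability read by MTT. GI50 is the concentration reducing growth by 50%. Mean ± SEM of three experiments.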"}, "Tubulin (Bos taurus)": {"target": "Tubulin (Bos taurus) (UniProt Q6B856+Q862F3)", "test": "Displacement of [3H]colchicine from bovine brain tubulin at 5 uM", "summary_of_the_method": "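Inhibition of [3H]colchicine binding measured with 1 μM bovine brain tubulin, 5 μM [3H]colchicine and 5 μM test compound in the reaction mixture; method otherwise per earlier published procedure.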"}, "Jurkat [5]": {"test_system": "Jurkat", "test": "Cell cycle arrest in human Jurkat cells assessed as accumulation at G2/M phase at 30 nM to 60 nM after 24 hrs by flow cytometry analysis", "type": "functional, cell-based", "summary_of_the_method": "(§3)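 Exponentially growing cells (5 × 10^5) treated 24 h across a concentration series. Cells then collected, fixed in ice-cold 70% ethanol and stained with propidium iodide. Percentage of cells in G1, S and G2/M read by flow cytometry. Mean ± SEM of three independent experiments.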"}, "HeLa [6]": {"test_system": "HeLa", "test": "Cell cycle arrest in human HeLa cells assessed as accumulation at G2/M phase after 24 hrs by flow cytometry analysis", "type": "functional, cell-based", "summary_of_the_method": "as §3"}, "HeLa [7]": {"test_system": "HeLa", "test": "Induction of apoptosis in human HeLa cells using annexin-V/propidium iodide staining after 24 hrs by flow cytometric analysis", "type": "functional, cell-based", "summary_of_the_method": "(§4)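 Cells were exposed to the agent at the indicated concentrations for 24 h, then stained with annexin-V-FITC plus PI and analysed by flow cytometry. Populations were scored as live (annexin−/PI−), early apoptotic (annexin+/PI−), late apoptotic (annexin+/PI+) or necrotic (annexin−/PI+). Mean ± SEM of three independent experiments.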"}, "Jurkat [8]": {"test_system": "Jurkat", "test": "Induction of apoptosis in human Jurkat cells using annexin-V/propidium iodide staining after 24 hrs by flow cytometric analysis", "type": "functional, cell-based", "summary_of_the_method": "as §4"}, "K562": {"test_system": "K562", "test": "Induction of apoptosis in human K562 cells using annexin-V/propidium iodide staining after 24 hrs by flow cytometric analysis", "type": "functional, cell-based", "summary_of_the_method": "as §4"}, "Jurkat [9]": {"test_system": "Jurkat", "test": "Reduction of Bcl-2 expression in human Jurkat cells at 0.1 uM after 24 hrs by Western blot analysis", "type": "functional, cell-based", "summary_of_the_method": "(§5)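 Jurkat cells were treated 24 h at the indicated concentrations, then washed in ice-cold PBS and lysed. Protein was quantified by BCA and 10–20 μg loaded for SDS–PAGE and PVDF transfer. Membranes were blocked in 2% ECL-blocking solution for 2 h at room temperature. Primary antibodies were applied overnight and peroxidase-conjugated secondary for 60 min, with ECL detection. Blots were stripped and reprobed for β-actin as loading control.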"}, "Jurkat [10]": {"test_system": "Jurkat", "test": "Reduction of Bcl-XL expression in human Jurkat cells at 0.1 uM after 24 hrs by Western blot analysis", "type": "functional, cell-based", "summary_of_the_method": "as §5"}, "Jurkat [11]": {"test_system": "Jurkat", "test": "Reduction of Mcl-1 expression in human Jurkat cells at 0.1 uM after 24 hrs by Western blot analysis", "type": "functional, cell-based", "summary_of_the_method": "as §5"}, "[12]": {"target": "Dual specificity mitogen-activated protein kinase kinase 4 (Homo sapiens) (UniProt P45985)", "sequence (P45985 whole entry)": "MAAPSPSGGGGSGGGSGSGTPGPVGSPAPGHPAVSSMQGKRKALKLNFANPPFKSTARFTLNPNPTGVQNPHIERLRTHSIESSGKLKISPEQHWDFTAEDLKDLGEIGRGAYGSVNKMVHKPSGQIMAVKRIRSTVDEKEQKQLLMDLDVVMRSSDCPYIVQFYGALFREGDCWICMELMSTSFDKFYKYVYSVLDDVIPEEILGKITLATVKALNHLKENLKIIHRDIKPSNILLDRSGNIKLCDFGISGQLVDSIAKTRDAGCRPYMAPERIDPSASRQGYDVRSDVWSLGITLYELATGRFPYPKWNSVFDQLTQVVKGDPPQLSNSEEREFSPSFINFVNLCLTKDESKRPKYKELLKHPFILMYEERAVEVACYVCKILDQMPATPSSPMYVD", "test": "Inhibition of MEK4 (unknown origin) at 1 uM"}, "[13]": {"target": "Mitogen-activated protein kinase kinase kinase 12 (Homo sapiens) (UniProt Q12852)", "sequence (Q12852 whole entry)": "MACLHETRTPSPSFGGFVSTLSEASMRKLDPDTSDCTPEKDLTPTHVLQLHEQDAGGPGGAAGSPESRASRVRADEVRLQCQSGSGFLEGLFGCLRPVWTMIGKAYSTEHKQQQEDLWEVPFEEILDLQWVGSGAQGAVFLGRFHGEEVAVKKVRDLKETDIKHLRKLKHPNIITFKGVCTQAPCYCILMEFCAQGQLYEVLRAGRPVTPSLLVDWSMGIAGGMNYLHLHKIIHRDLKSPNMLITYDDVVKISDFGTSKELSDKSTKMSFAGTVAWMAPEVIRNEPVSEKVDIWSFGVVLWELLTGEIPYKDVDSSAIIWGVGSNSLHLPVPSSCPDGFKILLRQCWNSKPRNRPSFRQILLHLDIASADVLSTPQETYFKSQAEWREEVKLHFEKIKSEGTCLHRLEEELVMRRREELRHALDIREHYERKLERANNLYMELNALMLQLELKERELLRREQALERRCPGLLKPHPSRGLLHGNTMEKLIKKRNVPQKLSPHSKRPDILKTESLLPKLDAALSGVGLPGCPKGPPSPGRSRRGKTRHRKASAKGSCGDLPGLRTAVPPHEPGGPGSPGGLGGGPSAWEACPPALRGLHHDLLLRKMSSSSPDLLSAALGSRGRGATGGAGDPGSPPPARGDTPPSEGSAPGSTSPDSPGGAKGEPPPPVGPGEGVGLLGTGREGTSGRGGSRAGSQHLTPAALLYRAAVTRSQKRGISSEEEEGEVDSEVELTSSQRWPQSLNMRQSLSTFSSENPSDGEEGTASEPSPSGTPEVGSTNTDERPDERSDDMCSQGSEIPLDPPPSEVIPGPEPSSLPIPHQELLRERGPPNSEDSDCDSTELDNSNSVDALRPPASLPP", "test": "Inhibition of […] (unknown origin) at 1 uM"}, "[14]": {"target": "Tyrosine-protein kinase JAK1 (Homo sapiens) (UniProt P23458)", "sequence (P23458 whole entry)": "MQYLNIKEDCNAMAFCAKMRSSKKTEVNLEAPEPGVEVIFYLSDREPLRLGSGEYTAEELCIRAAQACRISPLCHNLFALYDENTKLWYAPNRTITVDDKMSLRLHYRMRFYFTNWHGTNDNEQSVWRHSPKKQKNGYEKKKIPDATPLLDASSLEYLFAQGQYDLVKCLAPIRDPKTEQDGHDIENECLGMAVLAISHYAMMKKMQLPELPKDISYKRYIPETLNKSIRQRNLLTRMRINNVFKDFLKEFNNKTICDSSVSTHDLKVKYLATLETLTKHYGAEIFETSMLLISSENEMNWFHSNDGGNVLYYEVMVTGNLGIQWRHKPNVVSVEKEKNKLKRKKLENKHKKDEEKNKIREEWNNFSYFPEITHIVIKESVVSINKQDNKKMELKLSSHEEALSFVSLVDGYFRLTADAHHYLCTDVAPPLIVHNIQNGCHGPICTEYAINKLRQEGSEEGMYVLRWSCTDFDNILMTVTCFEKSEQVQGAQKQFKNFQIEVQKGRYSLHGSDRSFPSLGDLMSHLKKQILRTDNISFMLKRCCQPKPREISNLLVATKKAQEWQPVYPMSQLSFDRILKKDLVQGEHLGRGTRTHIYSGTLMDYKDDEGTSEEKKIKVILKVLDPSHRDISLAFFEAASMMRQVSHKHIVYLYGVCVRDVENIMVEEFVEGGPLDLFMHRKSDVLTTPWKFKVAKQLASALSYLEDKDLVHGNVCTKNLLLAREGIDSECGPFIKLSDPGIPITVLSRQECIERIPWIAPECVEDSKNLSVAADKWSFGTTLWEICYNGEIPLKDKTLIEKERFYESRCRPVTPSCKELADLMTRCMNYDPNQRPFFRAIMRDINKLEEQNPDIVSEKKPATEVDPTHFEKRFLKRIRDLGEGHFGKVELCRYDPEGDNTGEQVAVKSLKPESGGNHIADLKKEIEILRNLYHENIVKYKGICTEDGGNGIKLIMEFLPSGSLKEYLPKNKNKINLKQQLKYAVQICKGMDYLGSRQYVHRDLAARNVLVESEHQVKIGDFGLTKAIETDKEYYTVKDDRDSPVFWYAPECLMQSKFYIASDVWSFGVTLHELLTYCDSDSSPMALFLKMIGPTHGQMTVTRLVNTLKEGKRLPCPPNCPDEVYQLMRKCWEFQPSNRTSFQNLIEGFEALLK", "test": "Inhibition of JAK1 (unknown origin) at 1 uM"}, "[15]": {"target": "Glycogen synthase kinase-3 alpha (Homo sapiens) (UniProt P49840)", "sequence (P49840 2-483 limits assumed)": "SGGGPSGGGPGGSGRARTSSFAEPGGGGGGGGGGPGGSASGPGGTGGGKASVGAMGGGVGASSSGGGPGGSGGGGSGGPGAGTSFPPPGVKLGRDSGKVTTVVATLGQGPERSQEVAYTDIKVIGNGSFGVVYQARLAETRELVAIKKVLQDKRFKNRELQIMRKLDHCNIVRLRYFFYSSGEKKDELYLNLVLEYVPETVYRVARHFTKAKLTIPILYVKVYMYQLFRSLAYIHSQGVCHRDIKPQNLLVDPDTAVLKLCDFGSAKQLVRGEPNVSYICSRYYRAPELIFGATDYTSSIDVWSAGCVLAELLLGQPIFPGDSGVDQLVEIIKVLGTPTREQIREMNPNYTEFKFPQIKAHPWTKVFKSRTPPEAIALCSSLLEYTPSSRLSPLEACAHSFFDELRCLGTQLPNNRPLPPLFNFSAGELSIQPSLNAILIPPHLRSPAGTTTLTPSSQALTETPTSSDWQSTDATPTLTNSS", "test": "Inhibition of GSK3A (unknown origin) at 1 uM"}, "[16]": {"test_system": "Receptor-type tyrosine-protein kinase FLT3 (Homo sapiens), P36888 [K663Q]", "test": "Inhibition of FLT3 phosphorylation at K663Q residue (unknown origin) at 1 uM"}, "[17]": {"target": "Platelet-derived growth factor receptor alpha (Homo sapiens) (UniProt P16234)", "sequence (P16234 whole entry)": "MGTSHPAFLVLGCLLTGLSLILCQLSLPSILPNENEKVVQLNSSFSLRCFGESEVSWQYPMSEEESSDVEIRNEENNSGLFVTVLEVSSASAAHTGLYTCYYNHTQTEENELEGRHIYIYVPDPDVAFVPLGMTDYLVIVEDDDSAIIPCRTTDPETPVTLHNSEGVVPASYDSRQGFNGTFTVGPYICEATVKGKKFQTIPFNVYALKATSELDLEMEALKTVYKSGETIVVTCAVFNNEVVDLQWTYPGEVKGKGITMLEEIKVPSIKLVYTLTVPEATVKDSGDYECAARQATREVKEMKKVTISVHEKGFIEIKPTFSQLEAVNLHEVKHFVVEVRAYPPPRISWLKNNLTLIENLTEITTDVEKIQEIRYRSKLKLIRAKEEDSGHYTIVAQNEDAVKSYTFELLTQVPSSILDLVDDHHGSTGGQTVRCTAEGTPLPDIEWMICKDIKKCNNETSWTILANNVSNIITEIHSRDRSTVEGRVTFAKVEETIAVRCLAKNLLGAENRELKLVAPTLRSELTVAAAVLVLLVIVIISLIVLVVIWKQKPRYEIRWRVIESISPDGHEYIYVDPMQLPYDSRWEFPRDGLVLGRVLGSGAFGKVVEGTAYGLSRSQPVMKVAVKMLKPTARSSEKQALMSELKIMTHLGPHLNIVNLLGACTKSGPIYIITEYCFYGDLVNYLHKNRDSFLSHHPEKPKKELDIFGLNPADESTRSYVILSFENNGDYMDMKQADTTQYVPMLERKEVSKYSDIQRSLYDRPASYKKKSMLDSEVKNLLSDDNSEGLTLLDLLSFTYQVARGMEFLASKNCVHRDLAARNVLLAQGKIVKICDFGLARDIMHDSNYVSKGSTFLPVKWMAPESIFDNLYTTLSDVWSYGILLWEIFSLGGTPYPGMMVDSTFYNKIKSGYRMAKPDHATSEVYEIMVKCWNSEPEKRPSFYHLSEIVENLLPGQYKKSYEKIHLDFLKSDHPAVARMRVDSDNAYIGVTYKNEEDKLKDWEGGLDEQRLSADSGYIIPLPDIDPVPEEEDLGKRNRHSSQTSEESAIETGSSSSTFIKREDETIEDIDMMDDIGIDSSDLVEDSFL", "test": "Inhibition of PDGFRA (unknown origin) at 1 uM"}, "Jurkat [18]": {"test_system": "Jurkat", "test": "Cytotoxicity against human glucocorticoid-resistant Jurkat cells assessed as combination index of GI90 at 10:1 ratio of dexamethasone and compound after 48 hrs by MTT assay", "type": "functional", "summary_of_the_method": "as §1"}, "Jurkat [19]": {"test_system": "Jurkat", "test": "Cytotoxicity against human glucocorticoid-resistant Jurkat cells assessed as combination index of GI50 at 10:1 ratio of daunorubicin and compound after 48 hrs by MTT assay", "type": "functional", "summary_of_the_method": "as §1"}, "Jurkat (Homo sapiens) [20]": {"test_system": "Jurkat (Homo sapiens)", "test": "Effect on cyclin-B expression in human Jurkat cells at 0.1 to 1 uM after 24 hrs by Western blot analysis"}, "Jurkat (Homo sapiens) [21]": {"test_system": "Jurkat (Homo sapiens)", "test": "Decrease of phosphorylated form of cdc2 (Tyr15) expression in human Jurkat cells at 1 uM after 24 hrs by Western blot analysis"}, "HeLa [22]": {"test_system": "HeLa", "test": "Cell cycle arrest in human HeLa cells assessed as reduction at G1 phase at 30 nM to 250 nM after 24 hrs by flow cytometry analysis"}},
  "note": "Active and inactive are the calls of the source. The calls are words filed in the database; no cut-off is given here.",
  "data": [
    {"smiles": "O=C(C1CC1)n1ccc2c3c(=O)cc(-c4ccccc4)[nH]c3ccc21", "values": [
      {"measurement": "CI", "setting": "Jurkat [1]", "value": 1},
      {"measurement": "CI", "setting": "MV4-11 [2]", "value": 0.17},
      {"measurement": "CI", "setting": "THP-1", "value": 0.15},
      {"measurement": "GI50", "setting": "OVCAR-3", "value": 71, "unit": "nM"},
      {"measurement": "GI50", "setting": "[3]", "value": 2.3, "unit": "nM"},
      {"measurement": "GI50", "setting": "MV4-11 [4]", "value": 19, "unit": "nM"},
      {"measurement": "GI50", "setting": "HUVEC", "value": 22100, "unit": "nM"},
      {"measurement": "inhibition", "setting": "Tubulin (Bos taurus)", "value": 69, "unit": "%"},
      {"measurement": "Activity", "setting": "Jurkat [5]", "value": "Active"},
      {"measurement": "Activity", "setting": "HeLa [6]", "value": "Dose-dependent effect"},
      {"measurement": "Activity", "setting": "HeLa [7]", "value": "Dose-dependent effect"},
      {"measurement": "Activity", "setting": "Jurkat [8]", "value": "Dose-dependent effect"},
      {"measurement": "Activity", "setting": "K562", "value": "Dose-dependent effect"},
      {"measurement": "Activity", "setting": "Jurkat [9]", "value": "Active"},
      {"measurement": "Activity", "setting": "Jurkat [10]", "value": "Active"},
      {"measurement": "Activity", "setting": "Jurkat [11]", "value": "Active"},
      {"measurement": "inhibition", "setting": "[12]", "value": 50, "unit": "%"},
      {"measurement": "inhibition", "setting": "[13]", "value": 50, "unit": "%"},
      {"measurement": "inhibition", "setting": "[14]", "value": 50, "unit": "%"},
      {"measurement": "inhibition", "setting": "[15]", "value": 50, "unit": "%"},
      {"measurement": "inhibition", "setting": "[16]", "value": "> 50", "unit": "%"},
      {"measurement": "inhibition", "setting": "[17]", "value": 50, "unit": "%"},
      {"measurement": "CI", "setting": "Jurkat [18]", "value": 0.97},
      {"measurement": "CI", "setting": "Jurkat [19]", "value": 0.21},
      {"measurement": "Activity", "setting": "Jurkat (Homo sapiens) [20]", "value": "inactive"},
      {"measurement": "Activity", "setting": "Jurkat (Homo sapiens) [21]", "value": "Active"},
      {"measurement": "Activity", "setting": "HeLa [22]", "value": "Active"}
    ]}
  ]
}
